The record followed here is ChEMBL document CHEMBL1152972, “Rearranged prenylated C6-C3 compounds and a highly oxygenated seco-prezizaane-type sesquiterpene from the stem bark of Illicium oligandrum” (2009).

Calls of active or inactive are those of the source. The rule behind the calls is not given here.

The subject of one assay is A2780. Put plainly: Cytotoxicity against human A2780 cells. The class given is functional, cell-based.
Another assay relates to A549. Put plainly: Cytotoxicity against human A549 cells. It is filed as functional, cell-based.
The test system of another assay is HCT-8. Briefly: Cytotoxicity against human HCT8 cells. It is filed as functional, cell-based.
The nature of assay [1]: Antiinflammatory activity in rat PMNC assessed as inhibition of platelet activating factor-induced beta-glucuronidase release at 10 uM treated 15 mins before PAF challenge. It is filed as functional. Details: scale not given: the % may be the effect or the level left. In a few lines: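 Rat PMN suspension (2.5 × 10^6 cells/mL) preincubated with sample (stock 0.1 M in DMSO, diluted in RPMI-1640) 15 min at 37 °C, then cytochalasin B 5 min, then PAF; stopped on ice after 10 min. Supernatant incubated with phenolphthalein glucuronic acid in 0.1 M HOAc buffer pH 4.6, 37 °C, 18 h; NaOH added, A550 read; inhibitory ratio versus PAF and control wells; ginkgolide B reference.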

In a further assay the test system is BGC-823. Briefly: Cytotoxicity against human BGC823 cells. It is filed as functional, cell-based.
Another assay has as its system Bel-7402. Briefly: Cytotoxicity against human Bel7402 cells. The class given is functional, cell-based.

Consider `C=CC[C@@]12C=C(C[C@H](O)C(C)(C)O)C(=O)C=C1OCO2` [ILLIOLIGANONE B], for which the outcome in the assay on A2780, with A549, in the assay with HCT-8, in the assay on BGC-823 and in the assay with Bel-7402 was inactive. Besides, the Activity in assay [1] stood at 33.8%.
In the case of `CO[C@]12OC[C@@]3(C)[C@@]4(O)CC[C@@H](COC(=O)c5ccccc5)[C@]4(C[C@@H](O1)[C@@]3(O)CO)[C@H]2O` [OLIGANDRIORTHOLACTONE], the outcome in the assay with A2780, in the assay with A549, in the assay on HCT-8, in the assay with BGC-823 and in the assay on Bel-7402 was inactive. Also, the Activity in assay [1] is recorded as 15.8%.
For `C=CCC1=C[C@]2(O)C[C@H](C(C)(C)O)OC2=CC1=O`, the result in the assay on A2780, in the assay on A549, with HCT-8, in the assay on BGC-823 and with Bel-7402 was inactive. Moreover, the Activity in assay [1] was 4.8%.
For the compound `C=CC[C@@H]1C[C@]2(O)C[C@H](C(C)(C)O)OC2=CC1=O` [ILLIFUNONE C], the outcome with A2780, in the assay on A549, with HCT-8, with BGC-823 and with Bel-7402 was inactive. For the same compound, in assay [1], the Activity is listed as -9.4%.
Regarding `C[C@@H]1CC[C@@]2(O)[C@]13C[C@@H](OC(=O)[C@@H]3O)[C@@]1(O)C(=O)OC[C@@]21C` [NEOMAJUCIN], the result in the assay with A2780, in the assay on A549, in the assay on HCT-8, in the assay on BGC-823 and with Bel-7402 was inactive. For the same compound, the Activity in assay [1] was found to be 22.4%.
For the compound `C=CCC1=C[C@]2(O)C[C@@H](O)C(C)(C)[C@H](C1=O)C2=O` [ILLIOLIGANONE A], the outcome with A2780, in the assay on A549, in the assay on HCT-8, in the assay with BGC-823 and with Bel-7402 was inactive. For the same compound, the Activity in assay [1] is reported as -7.7%.
Regarding `C=CC[C@]1(C[C@H](O)C(C)(C)O)C=C2OCOC2=CC1=O` [ILLIOLIGANONE C], the outcome in the assay on A2780, in the assay on A549, in the assay with HCT-8, in the assay on BGC-823 and in the assay on Bel-7402 was inactive. Further, the Activity in assay [1] is listed as 20.1%.
On to `C=CC[C@H]1C[C@]2(O)C[C@H](C(C)(C)O)OC2=CC1=O` [ILLIFUNONE D], for which the outcome in the assay on A2780, in the assay with A549, with HCT-8, in the assay with BGC-823 and in the assay with Bel-7402 was inactive. In addition, the Activity in assay [1] was 18%.
